# Experimental data taken from ChEMBL document CHEMBL1155292, “Synthesis, analgesic and anti-inflammatory activities evaluation of some bi-, tri- and tetracyclic condensed pyrimidines” (Eur J Med Chem, 2009).
# Experiments:
# Rattus norvegicus [1] = assay: Antiinflammatory activity in albino rat assessed as inhibition of carrageenan-induced paw edema at 0.029 mmol/kg, po after 2 hrs relative to control; assay type: functional
# Outline: (§1)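 Adult albino rats of either sex, 120–150 g, six per group. Compounds at 0.029 mmol/kg suspended in saline with a few drops of Tween 80 and given by oral stomach tube. After 1 h, 0.1 ml of freshly prepared 1% carrageenan in saline injected subplantar into the right hind paw. Paw thickness measured at 1–4 h; % edema inhibition versus control; mean ± SEM; ANOVA.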
# Rattus norvegicus [2] = assay: Gastrointestinal toxicity in albino rat assessed as ulcerogenic index at 0.029 mmol/kg, po after 5 hrs; assay type: organism-based; details: in vivo
# Outline: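 Adult albino rats of either sex (120–150 g), 6 per group, got the test compounds orally by stomach tube as a suspension in saline with a few drops of tween 80. They were the same rats used in the carrageenan paw-edema test. Stomachs were then opened along the great curvature and examined for lesions or bleeding. Ulceration was recorded as the number of rats with ulcers out of 6.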
# Rattus norvegicus [3] = assay: Antiinflammatory activity in albino rat assessed as inhibition of carrageenan-induced paw edema at 0.029 mmol/kg, po after 4 hrs relative to control; assay type: functional; outline: as §1
# Rattus norvegicus [4] = assay: Antiinflammatory activity in albino rat assessed as inhibition of carrageenan-induced paw edema at 0.029 mmol/kg, po after 4 hrs relative to indomethacin; assay type: functional
# Outline: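 Rat carrageenan paw edema: oral 0.029 mmol/kg in saline/Tween 80, 1 h before subplantar 0.1 ml 1% carrageenan into the right hind paw; six rats per group. Potency is % inhibition of the test compound divided by % inhibition of indomethacin at 4 h.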
# Rattus norvegicus [5] = assay: Antiinflammatory activity in albino rat assessed as inhibition of carrageenan-induced paw edema at 0.029 mmol/kg, po after 3 hrs relative to control; assay type: functional; outline: as §1
# Rattus norvegicus [6] = assay: Antiinflammatory activity in albino rat assessed as inhibition of carrageenan-induced paw edema at 0.029 mmol/kg, po after 1 hr relative to control; assay type: functional; outline: as §1
# Mus musculus [7] = assay: Analgesic activity in albino mouse assessed as decrease in acetic acid-induced writhing at 14.37 mg/kg, po administered 1 hr prior to acetic acid challenge relative to control; assay type: functional
# Outline: (§2)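 Albino mice of either sex, 18–22 g, six per group. Test agents suspended in saline with a few drops of Tween 80 and given by oral stomach tube; controls handled identically without drug. After 1 h, 0.3 ml of 1% acetic acid ip. Writhing contractions counted for 30 min, starting 5 min after injection. % protection versus control mean; mean ± SEM; one-way ANOVA with post hoc test.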
# Mus musculus [8] = assay: Analgesic activity in po dosed albino mouse assessed as decrease in acetic acid-induced writhing administered 1 hr prior to acetic acid challenge; assay type: functional, organism-based; outline: as §2
# Mus musculus [9] = assay: Analgesic activity in albino mouse assessed as decrease in acetic acid-induced writhing at 8 mg/kg, po administered 1 hr prior to acetic acid challenge; assay type: functional; outline: as §2
# Mus musculus [10] = assay: Analgesic activity in albino mouse assessed as decrease in acetic acid-induced writhing at 1 mg/kg, po administered 1 hr prior to acetic acid challenge; assay type: functional; outline: as §2
# Mus musculus [11] = assay: Analgesic activity in albino mouse assessed as decrease in acetic acid-induced writhing at 0.8 mg/kg, po administered 1 hr prior to acetic acid challenge; assay type: functional; outline: as §2
# Mus musculus [12] = assay: Analgesic activity in albino mouse assessed as decrease in acetic acid-induced writhing at 10.86 mg/kg, po administered 1 hr prior to acetic acid challenge relative to control; assay type: functional; outline: as §2
# Mus musculus [13] = assay: Analgesic activity in albino mouse assessed as decrease in acetic acid-induced writhing at 2 mg/kg, po administered 1 hr prior to acetic acid challenge; assay type: functional; outline: as §2
# Mus musculus [14] = assay: Analgesic activity in albino mouse assessed as decrease in acetic acid-induced writhing at 0.4 mg/kg, po administered 1 hr prior to acetic acid challenge; assay type: functional; outline: as §2
# Mus musculus [15] = assay: Analgesic activity in albino mouse assessed as decrease in acetic acid-induced writhing at 4 mg/kg, po administered 1 hr prior to acetic acid challenge; assay type: functional; outline: as §2
# Mus musculus [16] = assay: Analgesic activity in albino mouse assessed as decrease in acetic acid-induced writhing at 10.39 mg/kg, po administered 1 hr prior to acetic acid challenge relative to control; assay type: functional; outline: as §2
# Mus musculus [17] = assay: Analgesic activity in albino mouse assessed as decrease in acetic acid-induced writhing at 12.4 mg/kg, po administered 1 hr prior to acetic acid challenge relative to control; assay type: functional; outline: as §2
# Mus musculus [18] = assay: Analgesic activity in albino mouse assessed as decrease in acetic acid-induced writhing at 13 mg/kg, po administered 1 hr prior to acetic acid challenge relative to control; assay type: functional; outline: as §2
# Mus musculus [19] = assay: Analgesic activity in albino mouse assessed as decrease in acetic acid-induced writhing at 15.26 mg/kg, po administered 1 hr prior to acetic acid challenge relative to control; assay type: functional; outline: as §2
# Rattus norvegicus [20] = assay: Antiinflammatory activity in po dosed albino rat assessed as inhibition of carrageenan-induced paw edema; assay type: functional, organism-based
# Outline: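 Adult albino rats of either sex, 120–150 g, groups of 6. Compound suspended in saline with a few drops of tween 80, given by oral stomach tube 1 h before subplantar injection of freshly prepared 1% carrageenan (0.1 ml) in saline into right hind paw. Paw thickness read at 1–4 h; % edema inhibition versus carrageenan control; mean ± SEM, one-way ANOVA with post hoc test.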
# Mus musculus [21] = assay: Analgesic activity in albino mouse assessed as decrease in acetic acid-induced writhing at 11.66 mg/kg, po administered 1 hr prior to acetic acid challenge relative to control; assay type: functional; outline: as §2
# Rattus norvegicus [22] = assay: Antiinflammatory activity in albino rat assessed as inhibition of carrageenan-induced paw edema at 25 mg/kg, po; assay type: functional
# Outline: (§3)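 Rat carrageenan paw edema with oral dosing at 10, 15, 20 and 25 mg/kg, suspended in saline with Tween 80, 1 h before subplantar 0.1 ml 1% carrageenan into the right hind paw. % edema inhibition versus control at each dose; IC50 (mg/kg) derived from these four doses.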
# Rattus norvegicus [23] = assay: Antiinflammatory activity in albino rat assessed as inhibition of carrageenan-induced paw edema at 15 mg/kg, po; assay type: functional; outline: as §3
# Rattus norvegicus [24] = assay: Antiinflammatory activity in albino rat assessed as inhibition of carrageenan-induced paw edema at 10 mg/kg, po; assay type: functional; outline: as §3
# Rattus norvegicus [25] = assay: Antiinflammatory activity in albino rat assessed as inhibition of carrageenan-induced paw edema at 20 mg/kg, po; assay type: functional; outline: as §3
# Mus musculus [26] = assay: Analgesic activity in albino mouse assessed as decrease in acetic acid-induced writhing at 12.65 mg/kg, po administered 1 hr prior to acetic acid challenge relative to control; assay type: functional; outline: as §2
Structure (SMILES),inhibition in vivo at 29 µmol/kg (Rattus norvegicus [1]),inhibition in vivo at 29 µmol/kg (Rattus norvegicus [3]),relative potency at 29 µmol/kg (Rattus norvegicus [4]),inhibition in vivo at 29 µmol/kg (Rattus norvegicus [5]),inhibition in vivo at 29 µmol/kg (Rattus norvegicus [6]),also measured
CCOC(=O)c1cnn(-c2nc(-c3ccccc3)nc3c2C2CCCN2C(=O)N3c2ccccc2)c1N (configuration not stated),18.2%,11.2%,0.4,23.7%,6.74%,UI (Rattus norvegicus [2]): Non-toxic; inhibition in vivo at 14.37 mg/kg (Mus musculus [7]): 74.8%
CCN1C(=S)N2CCCC2C2=C1NC(c1ccc(OC)c(O)c1)NC2=O (configuration not stated),9.12%,3.09%,0.11,2.89%,22.4%,IC50 (Mus musculus [8]): 0.359 mg/kg; inhibition in vivo at 8 mg/kg (Mus musculus [9]): 97%; inhibition in vivo at 1 mg/kg (Mus musculus [10]): 86.9%; inhibition in vivo at 0.8 mg/kg (Mus musculus [11]): 76%; inhibition in vivo at 10.86 mg/kg (Mus musculus [12]): 98.7%; inhibition in vivo at 2 mg/kg (Mus musculus [13]): 92%; inhibition in vivo at 0.4 mg/kg (Mus musculus [14]): 53.6%; inhibition in vivo at 4 mg/kg (Mus musculus [15]): 95.3%
CCN1C(=S)N2CCCC2C2=C1NC(c1ccc(OC)cc1)NC2=O (configuration not stated),9.12%,14.9%,0.54,10.8%,10.1%,inhibition in vivo at 10.39 mg/kg (Mus musculus [16]): 85%
O=C1N(c2ccccc2)c2nc(-c3ccccc3)nc(N3CCOCC3)c2C2CCCN12 (configuration not stated),19%,11.2%,0.4,18.7%,11.2%,UI (Rattus norvegicus [2]): Non-toxic; inhibition in vivo at 12.4 mg/kg (Mus musculus [17]): 67%
N#Cc1cnn(-c2nc(-c3ccccc3)nc3c2C2CCCN2C(=O)N3c2ccccc2)c1N (configuration not stated),9.92%,6.82%,0.24,9.37%,12.3%,inhibition in vivo at 13 mg/kg (Mus musculus [18]): 76.8%
Cc1ccc(S(=O)(=O)NNc2nc(-c3ccccc3)nc3c2C2CCCN2C(=O)N3c2ccccc2)cc1 (configuration not stated),16.6%,21.7%,0.79,23.1%,22.4%,inhibition in vivo at 15.26 mg/kg (Mus musculus [19]): 76.6%
CCCNc1nc(-c2ccccc2)nc2c1C1CCCN1C(=O)N2c1ccccc1 (configuration not stated),25.6%,36.6%,1.34,30.9%,13.5%,IC50 (Rattus norvegicus [20]): 16.5 mg/kg; inhibition in vivo at 11.66 mg/kg (Mus musculus [21]): 69.6%; inhibition in vivo at 25 mg/kg (Rattus norvegicus [22]): 69%; inhibition in vivo at 15 mg/kg (Rattus norvegicus [23]): 41.6%; inhibition in vivo at 10 mg/kg (Rattus norvegicus [24]): 27.6%; inhibition in vivo at 20 mg/kg (Rattus norvegicus [25]): 63.3%
Cc1cc(C)n(-c2nc(-c3ccccc3)nc3c2C2CCCN2C(=O)N3c2ccccc2)n1 (configuration not stated),20.7%,17.4%,0.63,20.9%,17.9%,inhibition in vivo at 12.65 mg/kg (Mus musculus [26]): 76.6%
